PAX8 inh HTS – inhibitors of PAX8 transcriptional activity in RMG-I cells. RMG-I TPO-luciferase reporter, SteadyGlo, 24 h. inhibition, % at 12.6 µM. 360,000 compounds, 1.2% hits;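 active = mean replicate inhibition at least 60% with every replicate also reaching 60%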;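 also: luciferase light reporting Pax8 driven TPO promoter activity; plate controls were median of neutral control wells for no effect and mitoxantrone controls for full effect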
GSIS activator – primary screen for activators of insulin secretion dependent on glucose, INS-1E cells, GLuc reporter luminescence; AID 743287; activation, % at 16.6 µM; 370,000 compounds, 0.61% hits; INS-1E GLuc reporter insulin secretion, 2-3 h;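 active = lowest replicate activation of at least 40%, so every replicate reaches that level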;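 also: 0% = median of neutral control wells and 100% = median of IBMX positive control wells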
XiGFP reactiv – X-chromosome reactivation activator. activation, % at 7.58 µM. 360,000 compounds, 0.055% hits. XiGFP mouse fibroblasts, % GFP-positive cells imaging, 3 d; cells co-treated with 5-aza-dC sensitizer; scaled so ellipticine positive control = 100%;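 active = mean normalized replicate activation at least 10% and every replicate at or above 10%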;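 also: 0% = median of on-plate neutral control wells and 100% = ellipticine 6 µM median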
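Schedule: 3 d treatment, 15 min room-temperature fixation; system: 68-5-11 XiGFP fibroblast line; buffer or medium: DMEM plus 5-aza-dC sensitizer; control set: ellipticine 6 µM positive control; compound: one concentration, pinned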
EWS-Fli block – EWS/Fli transcriptional activity inhibition | 350,000 compounds, 0.67% hits | AID 651661 | A673 NR0B1-luciferase reporter, viability-normalised | inhibition, % at 12.6 µM;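 active = mean inhibition of at least 50% after viability correction, with every replicate also passing that limit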;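 also: firefly luciferase signal divided by Alamar Blue viability fluorescence both relative to DMSO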
AF4-AF9 inh – blocks AF4 peptide binding to human AF9; P42568; AlphaScreen, biotin-AF4 peptide binding to FLAG-AF9; inhibition, % at 10 µM; 350,000 compounds, 0.47% hits; AID 651704;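 active = every replicate reaching a set inhibition limit, whatever the replicate mean, cut at about 25% in these data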;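 also: 0% = plate neutral control median and 100% = total signal loss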
Target sequence (P42568 whole entry, looked up): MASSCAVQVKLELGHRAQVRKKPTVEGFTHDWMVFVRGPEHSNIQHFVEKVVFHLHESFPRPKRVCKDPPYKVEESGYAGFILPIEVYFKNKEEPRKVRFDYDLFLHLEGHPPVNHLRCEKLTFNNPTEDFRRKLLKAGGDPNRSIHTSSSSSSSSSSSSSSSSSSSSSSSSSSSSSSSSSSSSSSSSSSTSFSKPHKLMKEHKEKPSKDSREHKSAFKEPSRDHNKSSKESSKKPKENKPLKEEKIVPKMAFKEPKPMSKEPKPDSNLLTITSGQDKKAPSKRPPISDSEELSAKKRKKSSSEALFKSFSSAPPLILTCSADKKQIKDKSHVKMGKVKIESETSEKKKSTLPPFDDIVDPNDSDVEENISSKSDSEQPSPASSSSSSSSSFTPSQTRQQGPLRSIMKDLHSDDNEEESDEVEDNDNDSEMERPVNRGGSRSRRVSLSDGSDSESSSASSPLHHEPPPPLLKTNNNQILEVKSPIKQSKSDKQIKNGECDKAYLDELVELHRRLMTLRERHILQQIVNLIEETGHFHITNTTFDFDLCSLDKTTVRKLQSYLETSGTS
PGC1a acetyl inh – lowers PGC1a acetylation signal in U2OS cells; AlphaScreen anti-acetyl-lysine; with virally co-expressed GCN5 acetyltransferase; inhibition, % at 15.6 µM; 350,000 compounds, 0.17% hits;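 active = every replicate shows inhibition of at least 40%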;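 also: 0% = neutral control wells and 100% = positive control wells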
An asterisk follows results filed as active; ? = inconclusive; . = not tested or not shown. In the library only some 2.1% were active in any assay of this set; here they are far more common.

SMILES | PAX8 inh HTS | GSIS activator | XiGFP reactiv | EWS-Fli block | AF4-AF9 inh | PGC1a acetyl inh
CC(=O)N1CC2(C1)[C@@H](c1ccccc1)[C@@H](CO)N2C(=O)c1ccncc1 | -9.5 | 34.3 | 0.0 | -1.8 | -1.4 | -0.3
O=C(NCc1ccccc1)c1cccc(COc2ccc3c(c2)CCC3)c1 | 17.4 | -17.4 | 0.2 | . | . | .
N#CC1=C(N)Oc2ccc3ccccc3c2C1c1cccnc1 (centres undefined) | 25.8 | -4.8 | 0.1 | 54.4* | -1.8 | .
Cc1noc(C)c1S(=O)(=O)N(C)C[C@H]1Oc2ccc(NS(C)(=O)=O)cc2C(=O)N([C@H](C)CO)C[C@@H]1C | . | -0.9 | 0.0 | . | . | .
COc1ccc([Si](C)(C)[C@H]2[C@H](CCO)O[C@@]3(C(=O)N(Cc4ccccc4)c4ccc(NC(C)=O)cc43)[C@@H]2C)cc1 | 53.5 | . | . | 30.0 | 2.8 | 0.3
CSc1nc(Cl)c(Cc2ccc(OC(C)C)cc2)c(N2CCOCC2)n1 | . | -16.4 | . | . | . | 6.6
CSC1SCC2C(=O)N(C)C(C(C)C)C(=O)OCC(NC(=O)c3cnc4ccccc4n3)C(=O)NC(C)C(=O)N(C)C1C(=O)N(C)C(C(C)C)C(=O)OCC(NC(=O)c1cnc3ccccc3n1)C(=O)NC(C)C(=O)N2C (centres undefined) | 96.8* | -0.4 | 0.0 | 16.2 | -2.4 | ?
CC(C)NC(=O)N(C)C[C@@H]1Oc2cc(C#CC3CC3)ccc2S(=O)(=O)N([C@@H](C)CO)C[C@H]1C | . | -10.5 | 0.4 | 1.5 | -2.7 | -19.5
COc1ccc(-c2ccc3n(c2=O)C[C@H]2[C@H](CO)[C@@H](C(=O)NCCN4CCCCC4)N(C)[C@@H]32)cc1 | -8.7 | -9.1 | 0.0 | -12.7 | -0.2 | .
Cc1ccc(S(=O)(=O)Nc2ccc3c(c2)nc(CCN2CCCC2)n3C)cc1 | 93.6* | -4.0 | 0.0 | 0.8 | 4.0 | 3.8
COc1ccc(NC(=O)c2nn(C34CC5CC(CC(C5)C3)C4)cc2[N+](=O)[O-])cc1 | 128.3* | -3.4 | 0.0 | -0.4 | -8.6 | .
COCC(=O)N1CC2(C1)[C@@H](c1ccc(-c3ccc(F)cc3)cc1)[C@@H](CO)N2C(=O)C1CC1 | 7.2 | -33.3 | 0.1 | -6.2 | 3.2 | 1.7
COc1ccc(CN(C)C[C@H]2OCCCC[C@H](C)Oc3ccc(NC(=O)Nc4ccc(C(F)(F)F)cc4)cc3C(=O)N([C@H](C)CO)C[C@H]2C)cc1 | 102.0* | -3.2 | 0.1 | ? | 5.0 | -12.4
Cc1ccc(-c2ccc(/C=N/NC(=O)Cc3nnc(N)s3)o2)cc1Cl | -7.0 | 2.9 | 0.0 | -7.7 | 7.4 | ?
COc1ccc(C(=O)/C(C#N)=N/Nc2ccccc2[N+](=O)[O-])cc1 | 26.8 | 61.8* | 0.5 | 45.1 | -2.5 | .
C[C@H](CO)N1C[C@H](C)[C@@H](CN(C)C(=O)NC2CCCCC2)Oc2cc(C#Cc3ccc(F)cc3)ccc2S1(=O)=O | 82.2* | -10.0 | 0.3 | 5.5 | 0.9 | 12.7
Cc1ccccc1NC(=O)C(Cl)=C(Cl)Cl | 93.9* | -1.7 | 0.1 | 16.8 | -2.0 | -22.6
Nc1c(-c2ccccc2)nc2ncccn12 | -8.5 | 48.7* | 0.6 | -3.9 | . | .
N#Cc1sc2nc3c(c(-c4cccnc4)c2c1N)CCC3 | . | 46.1* | . | . | . | -7.6
C[C@H]1CN([C@@H](C)CO)C(=O)c2cc(NC(=O)NC3CCCCC3)ccc2O[C@@H]1CN(C)Cc1ccccc1 | -2.6 | -5.6 | -0.1 | -5.1 | 1.6 | 11.6
CCOC(=O)c1ccccc1NC(=O)c1n[nH]c(=O)c2ccccc12 | 28.9 | 82.3* | 0.1 | . | . | .
C[C@@H]1CN([C@@H](C)CO)C(=O)c2cc(NC(=O)Nc3ccc(C(F)(F)F)cc3)ccc2O[C@H]1CN(C)Cc1ccc(C(F)(F)F)cc1 | 70.1* | 5.0 | 0.1 | -6.5 | -1.2 | -2.9
O=C(COC(=O)c1ccc([N+](=O)[O-])o1)Nc1cccc(S(=O)(=O)N2CCCCC2)c1 | 7.4 | -52.5 | -0.1 | -2.2 | 1.9 | -10.1
CCCc1cc(NCC2CCCO2)n2c(nc3ccccc32)c1C#N (centres undefined) | . | 56.6* | . | . | . | -11.4
C[C@H](CO)N1C[C@H](C)[C@H](CN(C)Cc2ccc(C(F)(F)F)cc2)OCCCC[C@H](C)Oc2ccc(N(C)C)cc2C1=O | 21.4 | -4.9 | -1.0 | -8.5 | 31.8* | 16.6
SMILES | PAX8 inh HTS | GSIS activator | XiGFP reactiv | EWS-Fli block | AF4-AF9 inh | PGC1a acetyl inh
CCOc1ccc(CCNC(=O)COC(=O)COc2ccc(C(C)=O)cc2)cc1OCC | -10.4 | 5.6 | 0.3 | -2.3 | -9.7 | .
CN1[C@H](C(=O)Nc2ccccc2)[C@@H](CO)[C@@H]2Cn3c(ccc(-c4ccc(F)cc4)c3=O)[C@@H]21 | . | 5.7 | 0.0 | -1.2 | 4.0 | .
O=C(C[C@H]1C[C@@H]2c3cc(NC(=O)c4cccnc4)ccc3O[C@@H]2[C@H](CO)O1)NC1CCCC1 | . | 1.7 | 0.0 | -2.2 | 0.5 | -2.6
Cc1ccc(Cc2cnc(NC(=O)c3ccco3)s2)cc1 | . | . | . | . | . | 10.5
CCn1nc(C(=O)Nc2nc(-c3ccccn3)cs2)c2ccccc2c1=O | 11.3 | 29.4 | 0.5 | 2.8 | 0.9 | 4.0
C[C@@H]1CCCCO[C@@H](CN(C)Cc2ccc(C(F)(F)F)cc2)[C@H](C)CN([C@H](C)CO)C(=O)c2cc(NC(=O)Nc3ccc(F)cc3)ccc2O1 | 69.0* | -14.4 | 0.1 | 11.0 | 0.8 | -15.6
C[C@H]1CN([C@@H](C)CO)C(=O)c2c(c3ccccc3n2C)-c2ccccc2CO[C@@H]1CN(C)Cc1ccc(C(F)(F)F)cc1 | 64.5* | -31.5 | 0.4 | -3.3 | 0.1 | .
Nc1nc(N)nc(-c2ccc(Cl)cc2)n1 | . | 47.0* | . | . | . | 3.9
COc1ccc(OCc2cccc(C(=O)O)c2)cc1 | . | . | . | . | . | 7.8
CC(C)NC(=O)N[C@@H]1C=C[C@@H](CC(=O)NCCCN(C)C)O[C@H]1CO | -7.3 | 10.5 | 0.2 | 2.4 | -1.5 | 0.8
O=C(CN1C(=O)c2ccccc2C1=O)NCC1CCCO1 (centres undefined) | . | . | . | . | . | -8.5
COc1cccc2c1C(=O)c1c(O)c3c(c(O)c1C2=O)C[C@](O)(C(C)=O)C[C@H]3O[C@@H]1C[C@@H](N)[C@@H](O)[C@@H](C)O1 | 112.2* | . | 1.5 | 44.8 | ? | .
COC(=O)Nc1nc2ccc(C(=O)c3cccs3)cc2[nH]1 | 64.1* | . | 1.8 | 64.4* | 0.0 | -10.1
COc1ccccc1NC(=O)N[C@H]1CC[C@@H](CCn2cc(-c3cccnc3)nn2)O[C@@H]1CO | -1.9 | -8.1 | 0.1 | 1.3 | -16.4 | -1.3
